Publication PMC10795152 (ACS Omega, 2024)

What was measured:
EGFR^Del19/T790M/C797S = EGFR^Del19/T790M/C797S (Homo sapiens, UniProt P00533, C797S/DEL746-750/T790M); assay: In vitro enzymatic activity assay; assay type: biochemical
In short: (§1)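 Reaction mix: 40 mM Tris pH 7.4, 10 mM MgCl2, 0.1 mg/mL BSA, 1 mM DTT, 10 μM ATP, 25 ng kinase and 0.2 mg/mL poly(Glu,Tyr) substrate. Test compound diluted in 10% DMSO before addition, giving 1% DMSO final. Residual ATP read by luminescence, with signal inverse to kinase activity. IC50 from nonlinear regression of normalized dose–response data.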

EGFR^L858R/T790M/C797S = EGFR^L858R/T790M/C797S (Homo sapiens, UniProt P00533, C797S/L858R/T790M); assay: In vitro enzymatic activity assay; assay type: biochemical
In short: as §1

- IC50 (EGFR^Del19/T790M/C797S): 1.43 ± 0.022 µM
- IC50 (EGFR^L858R/T790M/C797S): 1.22 ± 0.031 µM
Structure (SMILES): Oc1ccccc1-c1nc(NCCN2CCNCC2)c2ccccc2n1 [4a, 2-(4-((2-(Piperazin-1-yl)ethyl)amino)quinazolin-2-yl)phenol]
